Measurements published in ChEMBL document CHEMBL1909598, “Synthesis of purine-scaffold fluorescent probes for heat shock protein 90 with use in flow cytometry and fluorescence microscopy” (Bioorg Med Chem Lett, 2011).
The source made the active and inactive calls. The calls are words filed in the database; no cut-off is given here.

How the values were obtained:
[1] = molecular target: T1, Heat shock protein HSP90 (Homo sapiens) (UniProt P07900+P08238); test: Inhibition of Hsp90 in human MOLM13 cells assessed as Raf1 degradation at 1 uM after 24 hrs using horseradish peroxidase by Western blot analysis; format: cell-based; conditions: MOLM-13
Procedure, shortened: (§1)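 MOLM-13 cells treated with derivatives at 1 μM for 24 h. Steady-state mFLT3 and Raf-1 levels read by Western blot, with β-actin as the loading control.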

[2] = molecular target: T1, Heat shock protein HSP90 (Homo sapiens); test: Inhibition of Hsp90 in human MOLM13 cells assessed as decrease in cell viability after 24 hrs using DAPI staining by flow cytometry analysis; format: cell-based; conditions: MOLM-13
Procedure, shortened: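 MOLM-13 cells exposed to derivatives at 1 μM, 37°C, 24 h. Viability scored by DAPI exclusion.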

[3] = molecular target: T1, Heat shock protein HSP90 (Homo sapiens); test: Binding affinity to Hsp90 in human MOLM13 cells assessed as staining of live cells at 1 uM after 4 hrs using DAPI staining by flow cytometry analysis; format: cell-based; conditions: MOLM-13
Procedure, shortened: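 MOLM-13 cells exposed to each fluorescent derivative at 1 μM, 37°C, 4 h. Binding to live cells (DAPI negative) read by flow cytometry as mean fluorescence intensity.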

[4] = molecular target: Receptor-type tyrosine-protein kinase FLT3 (Homo sapiens) (UniProt P36888); test: Inhibition of Hsp90 in human MOLM13 cells assessed as FLT3 mutant degradation at 1 uM after 24 hrs using horseradish peroxidase by Western blot analysis; format: cell-based; conditions: MOLM-13; procedure, shortened: as §1
[5] = test system: MV4-11; test: Drug uptake in human MV4-11 cells assessed as intracellular localization at 1 uM after 24 hrs by DAPI staining based confocal fluorescence microscopy; format: ADME, cell-based; conditions: mv4-11, 24 h
Procedure, shortened: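 MV4-11 cells given 1 μM probe at 37°C for 24 h, then fixed. Cells stained with Na⁺/K⁺-ATPase α1 antibody plus Alexa Fluor 568 secondary as the surface marker. DAPI used to mark non-viable cells. Imaged by confocal microscopy.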

[6] = test system: MOLM-13; test: Drug uptake in human MOLM13 cells assessed as CD45 staining of cells at 1 uM after 1 hr using 7-AAD staining by flow cytometry analysis; format: ADME, cell-based; conditions: molm-13, 1 h
[7] = test system: MV4-11; test: Drug uptake in human MV4-11 cells assessed as CD45 staining of cells at 1 uM after 30 mins using 7-AAD staining by flow cytometry analysis; format: ADME, cell-based; conditions: mv4-11, 0.5 h
[8] = Drug uptake in human lymphocytes assessed as CD45 staining of cells at 1 uM after 1 hr using 7-AAD staining by flow cytometry analysis; format: ADME, cell-based; conditions: lymphocyte

Receptor-type tyrosine-protein kinase FLT3 (Homo sapiens), sequence (P36888 whole entry): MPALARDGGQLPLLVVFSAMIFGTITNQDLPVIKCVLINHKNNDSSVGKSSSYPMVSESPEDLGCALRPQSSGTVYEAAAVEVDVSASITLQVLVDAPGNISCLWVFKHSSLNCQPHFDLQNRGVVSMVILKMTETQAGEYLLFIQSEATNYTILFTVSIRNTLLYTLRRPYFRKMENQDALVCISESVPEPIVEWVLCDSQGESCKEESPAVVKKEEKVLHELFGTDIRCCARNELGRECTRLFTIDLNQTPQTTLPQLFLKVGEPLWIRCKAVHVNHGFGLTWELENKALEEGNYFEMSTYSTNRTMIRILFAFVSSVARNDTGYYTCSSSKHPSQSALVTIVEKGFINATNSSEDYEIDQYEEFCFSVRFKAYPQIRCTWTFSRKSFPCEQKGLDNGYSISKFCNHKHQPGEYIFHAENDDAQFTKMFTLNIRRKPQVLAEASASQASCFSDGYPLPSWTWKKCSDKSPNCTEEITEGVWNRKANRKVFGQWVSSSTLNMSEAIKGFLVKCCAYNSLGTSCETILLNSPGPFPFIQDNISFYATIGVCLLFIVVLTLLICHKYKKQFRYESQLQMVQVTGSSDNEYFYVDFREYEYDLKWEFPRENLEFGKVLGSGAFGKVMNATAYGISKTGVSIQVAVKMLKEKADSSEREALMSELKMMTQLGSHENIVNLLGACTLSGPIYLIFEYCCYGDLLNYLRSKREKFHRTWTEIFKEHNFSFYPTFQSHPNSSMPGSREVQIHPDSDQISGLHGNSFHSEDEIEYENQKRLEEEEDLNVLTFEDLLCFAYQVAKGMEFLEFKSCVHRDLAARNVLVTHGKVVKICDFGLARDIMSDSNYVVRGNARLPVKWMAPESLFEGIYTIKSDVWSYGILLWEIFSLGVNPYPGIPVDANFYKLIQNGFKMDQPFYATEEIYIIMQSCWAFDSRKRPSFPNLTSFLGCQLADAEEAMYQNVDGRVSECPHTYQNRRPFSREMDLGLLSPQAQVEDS

inhibition [1] | Activity [3] | inhibition [4] | Drug uptake [5] | Drug uptake [6] | Drug uptake [7] | Drug uptake [8] | Compound | inhibition [2]
Active | Active | Active | Active | – | – | – | Nc1ncnc2c1nc(Sc1cc3c(cc1I)OCO3)n2CCCNCCCCCCNc1ccc([N+](=O)[O-])c2nonc12 | Active
Active | Active | Active | Active | Active | Active | Not Active | CC(C)N(CCCn1c(Sc2cc3c(cc2I)OCO3)nc2c(N)ncnc21)C(=S)Nc1ccc(-c2c3ccc(=O)cc-3oc3cc(O)ccc23)c(C(=O)O)c1 | Active
